Screening data (PubChem BioAssay)
Only some compounds are listed: those with a hit (about 2.7% of all), similar ones and a draw of the others.
SIAE primary: inhibitors of human sialic acid acetylesterase SIAE | inhibition, % at 9.66 µM | 0.69% of 370,000 active | AID 1053197 | Q9HAT2 | SIAE FP-Rh probe binding, fluorescence polarization;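 active = inhibition above a cutoff: mean of compounds within the control limits plus 3 SD of those, cut at about 17% in these data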
PAD4 FP inh: inhibitors of human PAD4 | Q9UM07 | 0.41% of 330,000 active | recombinant PAD4, RCA probe fluorescence polarization | inhibition, % at 6.36 µM;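 active = percent inhibition above a cutoff equal to the mean of all tested compounds plus 3 SD, cut at about 15% in these data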
Target sequence (Q9UM07 whole entry, looked up): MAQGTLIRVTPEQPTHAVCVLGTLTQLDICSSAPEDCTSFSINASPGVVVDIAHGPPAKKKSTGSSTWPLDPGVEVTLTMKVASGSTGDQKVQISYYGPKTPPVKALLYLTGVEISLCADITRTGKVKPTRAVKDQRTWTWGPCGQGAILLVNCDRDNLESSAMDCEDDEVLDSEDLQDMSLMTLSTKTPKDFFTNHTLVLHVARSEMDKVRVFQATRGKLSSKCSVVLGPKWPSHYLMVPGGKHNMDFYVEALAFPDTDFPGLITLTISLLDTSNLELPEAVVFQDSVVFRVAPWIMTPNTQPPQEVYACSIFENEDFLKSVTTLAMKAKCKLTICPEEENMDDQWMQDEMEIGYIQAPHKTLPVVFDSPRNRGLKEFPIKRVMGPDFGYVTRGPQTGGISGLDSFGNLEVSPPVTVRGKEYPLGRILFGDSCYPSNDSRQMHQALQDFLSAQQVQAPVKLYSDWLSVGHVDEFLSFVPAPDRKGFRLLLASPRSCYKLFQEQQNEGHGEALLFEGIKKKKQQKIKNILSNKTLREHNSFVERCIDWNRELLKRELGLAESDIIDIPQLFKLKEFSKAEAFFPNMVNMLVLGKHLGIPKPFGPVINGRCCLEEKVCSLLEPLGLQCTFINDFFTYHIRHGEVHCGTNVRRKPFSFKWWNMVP
PRMT1 FP inh: PRMT1 (human) inhibition, primary screen; Q99873; recombinant PRMT1, activity-based probe fluorescence polarization; inhibition, % at 2.79 µM; 1.3% of 370,000 active;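 active = inhibition above about 21% made by adding two undisclosed values, limit read from the data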
RBBP9 inhibitor: blocks human serine hydrolase RBBP9; inhibition, % at 7.94 µM; recombinant RBBP9, FP-Rh probe fluorescence polarization; AID 1515; 0.2% of 220,000 active; O75884;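 active = inhibition above the campaign mean of all tested compounds plus 3 SD, cut at about 14% in these data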
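Measured by – fluorescence polarization · Test system – RBBP9 protein · Input – 2.5 µM RBBP9 dispensing solution, before mixing · Measure – percent inhibition from mP, scaled between DMSO and no-protein wells · Benchmarks – DMSO-treated enzyme wells and wells lacking RBBP9 · Times – preincubation 30 min plus labeling 45 min at 25 °C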
GSTO1 counter: blocks human GSTO1 in RBBP9 counter-screen; recombinant GSTO1, activity-based probe fluorescence polarization; P78417; AID 1974; 1.1% of 300,000 active; inhibition, % at 5.96 µM;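 active = inhibition above the campaign mean inhibition plus 3 SD, cut at about 35% in these data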
SIAE confirm: human SIAE inhibition, confirmation; AID 1117263; shares compounds with SIAE primary; 13% of 2,300 active; SIAE FP-Rh activity-based probe, fluorescence polarization; inhibition, % at 9.66 µM;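 active = mean inhibition of the replicates above the hit cutoff set in the primary screen, cut at about 17% in these data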;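 note: inhibitors lower polarization as more probe stays unbound to SIAE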
Of the large screens only hits and unclear results are named; the others gave an inactive call (follow-up assays come after a bar, where shown).

CCSc1nnc(NC(=O)C(C)C)s1	none
C/C(=N/Nc1ccnc2cc(Cl)ccc12)c1ccc(N)cc1	SIAE primary 23.0 (no result: RBBP9 inhibitor) | SIAE confirm inactive
CC(C)C[C@@H](CN1CCCC1CN1C(=S)NC[C@@H]1Cc1ccccc1)N1C[C@H](Cc2ccccc2)N(CC2CCCCC2)C1=S (stereo partly drawn)	none (no result: PAD4 FP inh, RBBP9 inhibitor, GSTO1 counter)
Cc1nn(-c2ccccc2)c(C)c1/C=N/Nc1nc2ccccc2[nH]1	SIAE primary 24 | SIAE confirm 37
COc1ccc(-c2[nH]c(-c3ccc4c(c3)OCO4)nc2-c2ccccc2)cc1	SIAE primary 21 | SIAE confirm inactive
CCOc1ccc(C(=O)NCC2CCCO2)cc1 (stereo not drawn)	none
CCN(CC(=O)Nc1ccc(NC(C)=O)cc1)C(=O)CSCC(=O)Nc1ccc(C)cc1	none (no result: RBBP9 inhibitor)
CN(C)c1ccc(C(=O)NN2C(=O)c3ccccc3C2=O)cc1	none
C[C@@H]1CCCCO[C@H](CN(C)Cc2ccncc2)[C@@H](C)CN([C@H](C)CO)C(=O)c2cc(N(C)C)ccc2O1	none (no result: PAD4 FP inh, RBBP9 inhibitor, GSTO1 counter)
O=C(Nc1ccc2c(c1)OCCO2)C(c1ccccc1F)n1c(=O)c(-c2cc3ccccc3[nH]2)nc2ccccc21 (stereo not drawn)	none (no result: PAD4 FP inh, RBBP9 inhibitor, GSTO1 counter)
Cc1nn(-c2ccccc2)c(Cl)c1C(=O)NCC(=O)O	SIAE primary 19 | SIAE confirm inactive
O=C(CCl)Nc1c(C(=O)Nc2ccc3c(c2)OCCO3)oc2ccccc12	SIAE primary 20, GSTO1 counter 36 (no result: RBBP9 inhibitor) | SIAE confirm inactive
O=C1c2ccccc2C(=Cc2cccnc2)c2ccccc21	none (no result: PAD4 FP inh, RBBP9 inhibitor, GSTO1 counter)
Cc1nn(-c2cccc(C(F)(F)F)c2)c(Cl)c1/C=N/Nc1cccc(C(=O)O)c1	SIAE primary 26 | SIAE confirm inactive
Cn1nc(C(=O)OCc2ccc(F)cc2)c2ccccc2c1=O	none
Cc1sc2c(c1C)c(=O)n(-c1ccc(Cl)cc1)c(=O)n2Cc1cc(=O)n2ccccc2n1	none
CCOC(=O)c1ccc(S(=O)(=O)NCC(c2ccc(N(C)C)cc2)c2c[nH]c3ccccc23)cc1 (stereo not drawn)	SIAE primary 23 | SIAE confirm inactive
CCOC(=O)c1c(NC(=O)c2ccoc2C)sc2c1CCC2	SIAE primary 24 | SIAE confirm inactive
COCCn1c(SC)nnc1-c1c[nH]c2ccccc12	none
CCc1nnc2n1N=C(c1ccc(Br)cc1)CS2	none (no result: RBBP9 inhibitor)
O=C(Cc1cc(=O)[nH][nH]1)N/N=C/c1c(F)cccc1Cl	none
CCCn1c(=O)[nH]c(=O)c2c1nc(-c1ccc(C#N)cc1)n2CCOC	SIAE primary 17 (no result: RBBP9 inhibitor) | SIAE confirm inactive
COc1ccc(NC(=O)/C=C/c2cc(OC)c(OC)c(OC)c2)cn1	SIAE primary 21 | SIAE confirm inactive
O=C(NC1CCN(Cc2ccccc2)C1)c1cccc(S(=O)(=O)N2CCOCC2)c1 (stereo not drawn)	none (no result: PAD4 FP inh, RBBP9 inhibitor, GSTO1 counter)
CSc1ccc(S(=O)(=O)NCC(=O)OCC(=O)N2CCC(C)CC2)cc1[N+](=O)[O-]	none (no result: RBBP9 inhibitor, GSTO1 counter)
COc1ccc(-c2csc(N3CCN(c4cc(C)nc5ccccc45)CC3)n2)cc1OC	SIAE primary 20 | SIAE confirm inactive
Cn1c(/C=N/Nc2nc3ccccc3[nH]2)nc2ccccc21	none
O=C1c2ccccc2C(Nc2ccc3c(c2)OCO3)N1Cc1ccco1 (stereo not drawn)	SIAE primary 19 | SIAE confirm inactive
Clc1ccc(-n2c(SCc3cccc4ccccc34)nnc2-c2ccccc2)cc1	none (no result: PAD4 FP inh, RBBP9 inhibitor, GSTO1 counter)
Cn1ccc2c(N3CCCCCCC3)cc3c(c21)C1CCC3O1 (stereo not drawn)	SIAE primary 49 (no result: PAD4 FP inh, RBBP9 inhibitor, GSTO1 counter) | SIAE confirm inactive
O=S(=O)(Nc1ccc(O)c2ncccc12)c1ccccc1F	SIAE primary 29 (no result: PAD4 FP inh, RBBP9 inhibitor, GSTO1 counter) | SIAE confirm inactive
CCOC(=O)c1c(NC(=S)Nc2ccccc2)sc2c1CCCCC2	none (no result: SIAE primary, PRMT1 FP inh)
COc1ccccc1CC(=O)N1CCN(c2cccc(Cl)c2)CC1	none (no result: RBBP9 inhibitor)
CCOC(=O)c1c(/N=C/C2=C(O)CCCC2=O)sc(C)c1C	SIAE primary 18 | SIAE confirm inactive
CC(C)CCN1C(=O)c2ccc(-c3nc4ccccc4c(=O)o3)cc2C1=O	none
CN(C)c1ccc(CNCC2CCCO2)cc1 (stereo not drawn)	SIAE primary 18 (no result: RBBP9 inhibitor) | SIAE confirm inactive
COC(=O)C1CCN(C(=O)COC(=O)c2ccc(OC)c(S(=O)(=O)N3CCCc4ccccc43)c2)CC1	SIAE primary 21 | SIAE confirm inactive
COc1ccc(C(NC(C)=O)c2cc(Cl)c3cccnc3c2O)cc1OC (stereo not drawn)	none
OCCN1CCN(Cc2cc(Br)cc(Br)c2O)CC1	none
O=C(Oc1ccc2ccc(=O)oc2c1)C1CCCCC1	SIAE primary 38.2 | SIAE confirm 33.6
CC(=O)Nc1nc(C)c(-c2csc(Nc3cccc(C(C)=O)c3)n2)s1	SIAE primary 42 (no result: RBBP9 inhibitor) | SIAE confirm 65
